Laboratory results as given in ChEMBL document CHEMBL1122650, “Synthesis and central nervous system properties of 2-[(alkoxycarbonyl)amino]-4(5)-phenyl-2-imidazolines” (J Med Chem, 1984).
Activity calls are given as the source filed them. The rule behind the calls is not given here.

Experiments:
[1] = HPLC capacity factor (k'); format: ADME
Mus musculus [2] = species on record: Mus musculus; test: Mouse behavior activity was determined; Dwk=Depressant Weak; format: functional, organism-based
Method in brief: (§1)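 Male Simonsen (ICR) fBR mice, 18-24 g, groups of three, given 3, 10, 30, 100, 300 or 1000 mg/kg ip as aqueous solution and observed for behavioral profile; deaths followed up to 7 days.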

Mus musculus [3] = species on record: Mus musculus; test: Compound was evaluated for maximal electroshock antagonism (MES) against mice; format: functional
Method in brief: (§2)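 Male HLa (ICR) BR mice, groups of eight to ten, dosed ip (aqueous solution) 15 min before transcorneal electroshock (50 mA, 0.2 s). End point: abolition of tonic hind-limb extension; quantal ED50 by Litchfield-Wilcoxon.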

Mus musculus [4] = species on record: Mus musculus; test: Evaluated for antagonism of reserpine induced hypothermia; format: functional
Method in brief: (§3)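 Male HLa (ICR) BR mice, 18-24 g, in groups of eight; reserpine 5 mg/kg ip given 2 h before oral test compound as aqueous solution. Rectal temperature taken hourly; 1-4-h hypothermia assessed by analysis of variance.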

[5] = Lethal dose in mouse, in groups of ten; format: toxicity, organism-based; conditions: in vivo
Mus musculus [6] = species on record: Mus musculus; test: Compound was evaluated for maximal electroshock antagonism (MES) against mice; Inactive; format: functional, organism-based; method in brief: as §2
Mus musculus [7] = species on record: Mus musculus; test: Evaluated for antagonism of reserpine induced hypothermia;I= Inactive; format: functional, organism-based; method in brief: as §3
Mus musculus [8] = species on record: Mus musculus; test: Mouse behavior activity was determined;D= Depressant; format: functional, organism-based; method in brief: as §1
Mus musculus [9] = species on record: Mus musculus; test: Righting ability was determined in mice after rapid rolling (aroused); format: functional
Method in brief: (§4)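 Male Simonsen (ICR) fBR mice, 18-24 g, groups of ten, dosed with aqueous compound. Righting ability checked before (unaroused) and after (aroused) rapid rolling in the hand; ED50 by Litchfield-Wilcoxon method.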

Mus musculus [10] = species on record: Mus musculus; test: Righting ability was determined in mice before rapid rolling (unaroused); format: functional; method in brief: as §4
Mus musculus [11] = species on record: Mus musculus; test: Righting ability was determined in mice […] rapid rolling (aroused); format: functional; method in brief: as §4
Mus musculus [12] = species on record: Mus musculus; test: Mouse behavior activity was determined; S-D=Stimulant-Depressant; format: functional, organism-based; method in brief: as §1
Mus musculus [13] = test: Evaluated in vivo for reserpine hypothermia after oral administration in mouse. Minimum active dose was reported; Inactive; format: functional, organism-based; method in brief: as §3

Structure (SMILES): COC(=O)NC1=NC(c2cc(F)ccc2F)CN1 (stereo not drawn)
- Log k' [1]: -0.08
- Mouse behavior activity (Mus musculus [2]): Depressant - weak
- ED50 (Mus musculus [3]): 49 mg/kg
- HYPO (Mus musculus [4]): <0.5 mg/kg
- LD50 [5]: > 300 mg/kg

Structure (SMILES): COC(=O)NC1=NC(C)(c2ccccc2)CN1 (stereo not drawn)
- ED50 (Mus musculus [6]): inactive

Structure (SMILES): COC(=O)NC1=NC(c2cccc(OC)c2)CN1 (stereo not drawn)
- Log k' [1]: -0.07
- HYPO (Mus musculus [7]): inactive
- Mouse behavior activity (Mus musculus [8]): Depressant
- ED50 (Mus musculus [6]): inactive
- Loss of righting reflex (Mus musculus [9]): 197 mg/kg
- Loss of righting reflex (Mus musculus [10]): 182 mg/kg
- LD50 [5]: 700 mg/kg

Structure (SMILES): COC(=O)NC1=NC(c2ccc3c(c2)OCO3)CN1 (stereo not drawn)
- Log k' [1]: -0.14
- HYPO (Mus musculus [7]): inactive
- ED50 (Mus musculus [6]): inactive
- LD50 [5]: 200 mg/kg

Structure (SMILES): COC(=O)NC1=NCC(c2c(Cl)cccc2Cl)N1C (stereo not drawn)
- Log k' [1]: 0.54
- ED50 (Mus musculus [3]): 22 mg/kg

Structure (SMILES): COC(=O)NC1=NC(c2ccccc2)CN1Cc1ccccc1 (stereo not drawn)
- Log k' [1]: 1.25
- HYPO (Mus musculus [7]): inactive
- Mouse behavior activity (Mus musculus [2]): Depressant Weak
- ED50 (Mus musculus [3]): 100 mg/kg
- LD50 [5]: 200 mg/kg

Structure (SMILES): COC(=O)NC1=NC(c2ccc(C(C)C)cc2)CN1 (stereo not drawn)
- Log k' [1]: 0.99
- HYPO (Mus musculus [7]): inactive
- Mouse behavior activity (Mus musculus [2]): Depressant - weak
- ED50 (Mus musculus [6]): inactive
- LD50 [5]: 500 mg/kg

Structure (SMILES): CCOC(=O)NC1=NC(c2cc(C)ccc2C)CN1 (stereo not drawn)
- Log k' [1]: 0.88
- ED50 (Mus musculus [6]): inactive

Structure (SMILES): CC(C)COC(=O)NC1=NC(c2ccccc2)CN1C (stereo not drawn)
- Log k' [1]: 1.15
- Mouse behavior activity (Mus musculus [8]): Depressant
- ED50 (Mus musculus [3]): 70 mg/kg
- Loss of righting reflex (Mus musculus [11]): 76 mg/kg
- Loss of righting reflex (Mus musculus [10]): 41 mg/kg
- HYPO (Mus musculus [4]): >20 mg/kg
- LD50 [5]: 247 mg/kg

Structure (SMILES): COC(=O)NC1=NCC(c2ccccc2)N1C (stereo not drawn)
- ED50 (Mus musculus [6]): inactive
- Mouse behavior activity (Mus musculus [12]): Stimulant-Depressant
- LD50 [5]: 200 mg/kg

Structure (SMILES): CN1C(N)=NCC1c1cccc(Cl)c1 (stereo not drawn)
- ED50 (Mus musculus [6]): inactive

Structure (SMILES): COC(=O)NC1=NCC2(CCc3ccccc32)N1C (stereo not drawn)
- Log k' [1]: 0.48
- ED50 (Mus musculus [13]): inactive
- Mouse behavior activity (Mus musculus [2]): Depressant Weak
- ED50 (Mus musculus [6]): inactive
- LD50 [5]: 300 mg/kg

Structure (SMILES): CCOC(=O)NC1=NC(c2cccc(C)c2C)CN1C (stereo not drawn)
- Log k' [1]: 1.02
- HYPO (Mus musculus [7]): inactive
- Mouse behavior activity (Mus musculus [8]): Depressant
- ED50 (Mus musculus [3]): 70 mg/kg
- Loss of righting reflex (Mus musculus [11]): 66 mg/kg
- Loss of righting reflex (Mus musculus [10]): 41 mg/kg
- LD50 [5]: 300 mg/kg

Structure (SMILES): CCCOC(=O)NC1=NC(c2ccccc2F)CN1C (stereo not drawn)
- Log k' [1]: 0.87
- ED50 (Mus musculus [3]): 23 mg/kg

Structure (SMILES): COC(=O)NC1=NC(c2ccccc2Br)CN1 (stereo not drawn)
- Log k' [1]: 0.47
- ED50 (Mus musculus [3]): 62 mg/kg

Structure (SMILES): CCOc1ccccc1OCC1CNCCO1 (stereo not drawn) [VILOXAZINE]
- ED50 (Mus musculus [3]): 17 mg/kg
- Mouse behavior activity (Mus musculus [12]): Stimulant-Depressant
- LD50 [5]: 200 mg/kg

Structure (SMILES): COC(=O)NC1=NC(c2ccccc2F)CN1C (stereo not drawn)
- Log k' [1]: 0.14
- ED50 (Mus musculus [13]): inactive
- Mouse behavior activity (Mus musculus [2]): Depressant Weak
- ED50 (Mus musculus [3]): 74 mg/kg
- LD50 [5]: 254 mg/kg

Structure (SMILES): CN1CC(c2c(Cl)cccc2Cl)N=C1N (stereo not drawn)
- ED50 (Mus musculus [6]): inactive

Structure (SMILES): CCN1CC(c2ccccc2)N=C1NC(=O)OC (stereo not drawn)
- Log k' [1]: 0.39
- Mouse behavior activity (Mus musculus [8]): Depressant
- ED50 (Mus musculus [3]): 66 mg/kg
- Loss of righting reflex (Mus musculus [10]): 84 mg/kg
- LD50 [5]: 117 mg/kg

Structure (SMILES): COC(=O)NC1=NC(c2ccc(C(F)(F)F)cc2)CN1 (stereo not drawn)
- Log k' [1]: 0.56
- ED50 (Mus musculus [13]): inactive
- Mouse behavior activity (Mus musculus [2]): Depressant - weak
- ED50 (Mus musculus [6]): inactive
- HYPO (Mus musculus [4]): >20 mg/kg
- LD50 [5]: 700 mg/kg

Structure (SMILES): COC(=O)NC1=NC(c2ccccc2-c2ccccc2)CN1 (stereo not drawn)
- Log k' [1]: 1.06
- Mouse behavior activity (Mus musculus [8]): Depressant
- Loss of righting reflex (Mus musculus [10]): 70 mg/kg
- HYPO (Mus musculus [4]): >20 mg/kg
- LD50 [5]: 200 mg/kg

Structure (SMILES): COC(=O)NC1=NC(Cc2ccccc2)CN1 (stereo not drawn)
- Log k' [1]: 0.12

Structure (SMILES): CCOC(=O)NC1=NC(c2ccc(F)cc2)CN1C (stereo not drawn)
- Log k' [1]: 0.48
- ED50 (Mus musculus [3]): 100 mg/kg
- Mouse behavior activity (Mus musculus [12]): Stimulant-Depressant
- HYPO (Mus musculus [4]): <0.5 mg/kg
- LD50 [5]: 200 mg/kg

Structure (SMILES): COC(=O)NC1=NC(c2cccc(Cl)c2)CN1C (stereo not drawn)
- Log k' [1]: 0.53
- Mouse behavior activity (Mus musculus [8]): Depressant
- ED50 (Mus musculus [3]): 100 mg/kg
- Loss of righting reflex (Mus musculus [10]): 200 mg/kg
- LD50 [5]: 300 mg/kg

Structure (SMILES): COC(=O)NC1=NC(c2cccc(OC)c2)CN1C (stereo not drawn)
- Log k' [1]: 0.18
- Mouse behavior activity (Mus musculus [8]): Depressant
- ED50 (Mus musculus [3]): 128 mg/kg
- Loss of righting reflex (Mus musculus [11]): 144 mg/kg
- Loss of righting reflex (Mus musculus [10]): 100 mg/kg
- HYPO (Mus musculus [4]): >20 mg/kg
- LD50 [5]: 250 mg/kg

Structure (SMILES): CCOC(=O)NC1=NCC2c3ccccc3CCN12 (stereo not drawn)
- HYPO (Mus musculus [7]): inactive
- Mouse behavior activity (Mus musculus [12]): Stimulant-Depressant
- LD50 [5]: 200 mg/kg

Structure (SMILES): COC(=O)NC1=NC(c2cc(OC)cc(OC)c2)CN1 (stereo not drawn)
- Log k' [1]: 0.1
- HYPO (Mus musculus [7]): inactive
- Mouse behavior activity (Mus musculus [2]): Depressant - weak
- ED50 (Mus musculus [6]): inactive
- LD50 [5]: 300 mg/kg

Structure (SMILES): COC(=O)NC1=NC2c3ccccc3CC2N1 (stereo not drawn)
- Log k' [1]: -1.14
- HYPO (Mus musculus [7]): inactive
- Mouse behavior activity (Mus musculus [2]): Depressant Weak
- ED50 (Mus musculus [3]): 44 mg/kg
- LD50 [5]: 700 mg/kg

Structure (SMILES): COC(=O)NC1=NC(c2ccccc2C)CN1C (stereo not drawn)
- Log k' [1]: 0.37
- Mouse behavior activity (Mus musculus [8]): Depressant
- ED50 (Mus musculus [3]): 68 mg/kg
- LD50 [5]: 200 mg/kg

Structure (SMILES): CC(C)OC(=O)NC1=NC(c2cccc(Cl)c2)CN1 (stereo not drawn)
- Log k' [1]: 0.95
- ED50 (Mus musculus [3]): 79 mg/kg

Structure (SMILES): COC(=O)NC1=NC(c2c(Cl)cccc2Cl)CN1C (stereo not drawn)
- HYPO (Mus musculus [4]): <0.5 mg/kg

Structure (SMILES): COC(=O)NC1=NC(c2ccccc2F)CN1 (stereo not drawn)
- Mouse behavior activity (Mus musculus [8]): Depressant
- ED50 (Mus musculus [3]): 54 mg/kg
- Loss of righting reflex (Mus musculus [9]): 234 mg/kg
- Loss of righting reflex (Mus musculus [10]): 210 mg/kg
- HYPO (Mus musculus [4]): <0.5 mg/kg
- LD50 [5]: 255 mg/kg

Structure (SMILES): CN(C)CCC=C1c2ccccc2COc2ccccc21 [DOXEPIN]
- Mouse behavior activity (Mus musculus [8]): Depressant
- ED50 (Mus musculus [3]): 16 mg/kg
- Loss of righting reflex (Mus musculus [11]): 43 mg/kg
- Loss of righting reflex (Mus musculus [10]): 40 mg/kg
- LD50 [5]: 50 mg/kg

Structure (SMILES): COC(=O)NC1=NC(c2cc(C)ccc2C)CN1 (stereo not drawn)
- Log k' [1]: 0.58
- HYPO (Mus musculus [7]): inactive
- Mouse behavior activity (Mus musculus [2]): Depressant - weak
- ED50 (Mus musculus [3]): ~100 mg/kg
- LD50 [5]: 700 mg/kg

Structure (SMILES): COC(=O)NC1=NC(c2cc(Cl)cc(Cl)c2)CN1C (stereo not drawn)
- ED50 (Mus musculus [3]): 44 mg/kg

Structure (SMILES): CCOc1ccccc1C1CN=C(NC(=O)OC)N1 (stereo not drawn)
- Log k' [1]: 0.55
- HYPO (Mus musculus [7]): inactive
- Mouse behavior activity (Mus musculus [8]): Depressant
- ED50 (Mus musculus [6]): inactive
- Loss of righting reflex (Mus musculus [9]): 125 mg/kg
- Loss of righting reflex (Mus musculus [10]): 155 mg/kg
- LD50 [5]: 700 mg/kg

Structure (SMILES): COC(=O)NC1=NC(c2cccc(C)c2)CN1C (stereo not drawn)
- Log k' [1]: 0.49
- Mouse behavior activity (Mus musculus [8]): Depressant
- ED50 (Mus musculus [3]): 89 mg/kg
- Loss of righting reflex (Mus musculus [11]): 149 mg/kg
- Loss of righting reflex (Mus musculus [10]): 90 mg/kg
- LD50 [5]: 475 mg/kg

Structure (SMILES): COC(=O)NC1=NCC2c3ccccc3CCN12 (stereo not drawn)
- Mouse behavior activity (Mus musculus [8]): Depressant
- LD50 [5]: 200 mg/kg
